Measured values reported in PubChem BioAssay.
Results filed as inconclusive are left out.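 Rule for the calls, unless noted: active = inhibition over a set limit, the all-compound mean plus 3 SD, in both replicate runs; inconclusive = over that limit in just one replicate run; inactive = at or under that limit in both runs.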

Columns and labels:
[1] = S. cerevisiae growth inhibition in permissive medium (OD615), pilot counter-assay for S. cerevisiae lifespan shortening project, permissive growth control (AID 705;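 active = growth inhibition above 25% in both replicates, a cutoff set 3 SD above the mean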); settings: OD615, 24 h, at 10 µM, stronger effect = higher value
Summary of the method: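 System: S. cerevisiae with engineered DeaD lifespan system. Medium: SC raffinose/galactose permissive medium. Doses: single compound dose of 10 µM, 0.25% DMSO final. Schedule: 24 h exposure, 30 °C. Measured by: OD615 turbidity read. Read-out: growth inhibition.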

[2] = S. cerevisiae growth inhibition in restrictive medium, OD615, pilot screen, restrictive growth control, yeast lifespan reduction project (AID 706;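 active = growth inhibition above a set limit, 3 SD over mean compound inhibition, in both replicates, cut at about 43% in these data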;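 note: modified DeaD lifespan yeast strain shifted to restrictive glucose medium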); settings: OD615, 48 h, at 10 µM, stronger effect = higher value
Summary of the method: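 Assay system – genetically modified Saccharomyces cerevisiae, DeaD replicative lifespan assay strain · Medium – CSMM-D glucose medium · Doses – 10 µM compound, 0.25% DMSO · Times – 4 h pre-incubation, 48 h exposure at 30 °C · Signal – optical density at 615 nm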

[3] = doxorubicin toxicity protection in MRP-1 cells – H69AR cells, CellTiter-Glo, duplicate, MRP-1 activator project, pilot screen (AID 807;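 active = viability increase at or above a cutoff of the median across tested compounds plus 3 SD, cut at about 8.5% in these data, passing the limit was not always enough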;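 note: compound pretreatment 18-22 h then 72 h combined with doxorubicin; 0% = doxorubicin alone and 100% = vehicle without doxorubicin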); settings: H69AR viability with doxorubicin, CellTiter-Glo luminescence; at 10 µM; stronger effect = higher value
[4] = viability of HCT116 without oncogenic beta-catenin – human colon tumor cells, pilot screen (AID 823;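 active = cell viability at or below a set limit in both duplicate runs, the limit being the all-compound median minus 4 SD, cut at about 23% in these data, passing the limit was not always enough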;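 note: 0% = wells killed by 20 µM Hyamine and 100% = untreated DMSO cell wells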); settings: HCT116 beta-catenin knockout viability, CellTiter-Glo, 60 h; at 10 µM; stronger effect = lower value
[5] = viability of PTEN-null HCT116 cells – cell-based, HCT116 clonal line, CellTiter-Glo, pilot screen (AID 824;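 active = viability at or below 27.92% in each of two runs, the all-compound median minus 4 SD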;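 note: 0% = 20 µM Hyamine control and 100% = vehicle cell control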); settings: HCT116 PTEN-deleted viability, 60 h, at 10 µM, stronger effect = lower value
[6] = RAM pathway blockade in budding yeast – dse1pr::URA3 reporter, 5-FOA selection, pilot screen (AID 869);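 note: 0% = DMSO wells with no growth and 100% = 10 µM 1-NA-PP1 with full growth; RAM network block rescues cells from 5-FOA so hits raise OD615 growth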; settings: S. cerevisiae dse1pr::URA3 5-FOA growth, OD615, 2 d; at 10 µM; stronger effect = higher value; strain carries analog-sensitive mutant Cbk1 kinase
[7] = RAM signaling pathway blockade in yeast – S. cerevisiae, Pdr1DBD-CYC8 efflux-inhibited sensitized strain, primary screen (AID 1298;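 active = RAM network inhibition above 8.4% in each of two replicates, 3 SD over the compound average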;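 note: 0% = DMSO untreated cells without growth and 100% = 10 µM 1-NA-PP1 full growth; higher means more yeast growth rescued from 5-FOA killing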); settings: S. cerevisiae cbk1-as DSE1-URA3 strain, 5-FOA growth OD615, 2 d; at 50 µM; stronger effect = higher value

CC1Cc2nc(SCC(=O)Nc3nccs3)n(Cc3ccccc3)c(=O)c2S1 (configuration not stated)
inactive: growth inhibition [1] 4.49% | growth inhibition [2] 8.66% | viability increase [3] -2.23% | viability [4] 94.8% | viability [5] 88.4% | inhibition [6] 2.21% | RAM network inhibition [7] 3.83%

CC1CCCC(C)N1CCCNC(=O)c1cc2c(=O)n(C)c3ccccc3c2n1C (configuration not stated)
inactive: growth inhibition [1] -11.5% | growth inhibition [2] -10.6% | viability increase [3] -6.03% | viability [4] 68.9% | viability [5] 71.5% | inhibition [6] -0.625% | RAM network inhibition [7] 2.26%

COc1ccc(OC)c2c1sc(=NC(=O)C(C)(C)C)n2C
inactive: growth inhibition [1] -7.64% | growth inhibition [2] 6.31% | viability increase [3] -6.23% | viability [4] 84.1% | viability [5] 79.6% | inhibition [6] 3.72% | RAM network inhibition [7] 6.93%

COc1cc(SC)ccc1C(=O)Nc1ccc2c(c1)OCCO2
inactive: growth inhibition [1] -7.61% | growth inhibition [2] -4.97% | viability increase [3] -0.82% | viability [4] 67.1% | viability [5] 65.8% | inhibition [6] 1.18% | RAM network inhibition [7] -0.97%

CCOC12NC(=O)CC(=O)N1C(c1ccccc1)=CS2 (configuration not stated)
inactive: growth inhibition [1] -16% | growth inhibition [2] -6.23% | viability increase [3] 2.97% | viability [4] 100% | viability [5] 104% | inhibition [6] 1.85% | RAM network inhibition [7] 6.38%

CCOc1ccc(N(CC(=O)OC)S(=O)(=O)c2c(C)noc2C)cc1
inactive: growth inhibition [1] 3.84% | growth inhibition [2] -0.545% | viability increase [3] -1.21% | viability [4] 87.4% | viability [5] 95.1% | inhibition [6] -0.69% | RAM network inhibition [7] -0.31%

O=C(NC1=NCCS1)c1csc2ccccc12
inactive: growth inhibition [1] -9.29% | growth inhibition [2] 27.3% | viability increase [3] -3.86% | viability [4] 74% | viability [5] 79% | inhibition [6] 1.16% | RAM network inhibition [7] 1.26%

CN(C)c1nc(N)nc(-c2ccco2)n1
inactive: growth inhibition [1] 3.19% | growth inhibition [2] 14.2% | viability increase [3] 0.01% | viability [4] 93.7% | viability [5] 103% | inhibition [6] 0.535% | RAM network inhibition [7] 0.21%

O=C(NCc1ccncc1)C(F)(F)C(F)(F)C(=O)NCc1ccncc1
inactive: growth inhibition [1] -0.215% | growth inhibition [2] -3.65% | viability increase [3] -1.87% | viability [4] 93.9% | viability [5] 85.4% | inhibition [6] 1.33% | RAM network inhibition [7] 1.22%

COc1cc(CN2CCN(c3cccc(C)c3C)CC2)cc(Br)c1O
inactive: growth inhibition [1] -4.04% | growth inhibition [2] 0.7% | viability increase [3] -2.57% | viability [4] 80.7% | viability [5] 86.6% | inhibition [6] -0.235% | RAM network inhibition [7] 1.51%

COc1cccc(-n2c(Cc3cc(=O)[nH]c(=O)[nH]3)nnc2SCC(=O)NC2CCCCC2)c1
inactive: growth inhibition [1] -4.46% | growth inhibition [2] -1.15% | viability increase [3] -1.6% | viability [4] 100% | viability [5] 101% | inhibition [6] 1.86% | RAM network inhibition [7] 3.48%

CCc1nnc(NC(=O)c2ccc(N3C(=O)CCC3=O)cc2)s1
inactive: growth inhibition [1] -9.63% | growth inhibition [2] -14.9% | viability increase [3] -1.98% | viability [4] 101% | viability [5] 94.7% | inhibition [6] 1.32% | RAM network inhibition [7] 2.48%

Cc1ccc(-c2nc(CS(=O)(=O)CC(=O)N3CCc4ccccc4C3)c(C)o2)cc1
inactive: growth inhibition [1] -3.42% | growth inhibition [2] -1.55% | viability increase [3] -2.25% | viability [4] 67.4% | viability [5] 68.9% | inhibition [6] 0.555% | RAM network inhibition [7] 7.91%

COc1ccccc1CNC(=O)c1nnc(Cc2ccc(Cl)cc2)o1
inactive: growth inhibition [1] -9.86% | growth inhibition [2] 15.4% | viability increase [3] 2.29% | viability [4] 103% | viability [5] 99.8% | inhibition [6] 1.81% | RAM network inhibition [7] 1.15%

O=C(C1CCCN(S(=O)(=O)c2cccc3cccnc23)C1)N1CCN(c2ccc(F)cc2)CC1 (configuration not stated)
inactive: growth inhibition [1] 2.49% | growth inhibition [2] 2.17% | viability increase [3] -0.16% | viability [4] 47.9% | viability [5] 61.8% | inhibition [6] -0.585% | RAM network inhibition [7] 2.25%

CCn1c(N2CCC(C)CC2)nc2c1c(=O)n(C)c(=O)n2C
inactive: growth inhibition [1] -10.5% | growth inhibition [2] 1.69% | viability increase [3] -0.88% | viability [4] 92.9% | viability [5] 85% | inhibition [6] 1.12% | RAM network inhibition [7] 0.06%

CCCc1n[nH]c2c1C(=O)C(C(=O)OC)C(C)(C)C2 (configuration not stated)
inactive: growth inhibition [1] -12.6% | growth inhibition [2] -12.8% | viability increase [3] -3.14% | viability [4] 95.9% | viability [5] 95.8% | inhibition [6] 1.14% | RAM network inhibition [7] 4.78%

COc1ccc(CCNC(=O)c2c(-c3ccccc3)noc2C)cc1OC
inactive: growth inhibition [1] 3.07% | growth inhibition [2] -2.27% | viability increase [3] 0.19% | viability [4] 102% | viability [5] 101% | inhibition [6] 2.2% | RAM network inhibition [7] 0.43%

CCc1ccccc1NC1c2ccccc2C(=O)N1c1cc(C)ccn1 (configuration not stated)
inactive: growth inhibition [1] -12.1% | growth inhibition [2] -4.82% | viability increase [3] -1.63% | viability [4] 99.1% | viability [5] 101% | inhibition [6] 1.82% | RAM network inhibition [7] 11.4%

Cc1ccc(N2C(=O)c3ccccc3C2Nc2ccccc2F)nc1 (configuration not stated)
inactive: growth inhibition [1] -7.38% | growth inhibition [2] -1.2% | viability increase [3] -1.31% | viability [4] 88.3% | viability [5] 90.8% | inhibition [6] 2.46% | RAM network inhibition [7] 10.5%

c1ccc(Cn2ncc3ccccc32)cc1
inactive: growth inhibition [1] -3.05% | growth inhibition [2] 4.4% | viability increase [3] -1.05% | viability [4] 94.8% | viability [5] 98% | inhibition [6] -0.165% | RAM network inhibition [7] -0.97%

CC(C)n1c(NCc2cc(Cl)ccc2O)nc2ccccc21
inactive: growth inhibition [1] -3.83% | growth inhibition [2] -7.78% | viability increase [3] -0.71% | viability [4] 88.8% | viability [5] 87.9% | inhibition [6] -0.06% | RAM network inhibition [7] 1.06%

COc1ccccc1NC(=O)Nc1ccnn1C1CCCCC1
inactive: growth inhibition [1] -7.38% | growth inhibition [2] -10.3% | viability increase [3] -0.89% | viability [4] 92.2% | viability [5] 94.1% | inhibition [6] 2.41% | RAM network inhibition [7] 0.5%

O=C(Cn1cc2c(n1)CCCC2)N1CCCc2ccccc21
inactive: growth inhibition [1] 1.09% | growth inhibition [2] 4.04% | viability increase [3] -1.6% | viability [4] 98.6% | viability [5] 100% | inhibition [6] 0.85% | RAM network inhibition [7] 1.48%

COc1ccc(S(=O)(=O)N(CCc2ccccc2)CC(=O)O)cc1OC
inactive: growth inhibition [1] -1.68% | growth inhibition [2] 10.5% | viability increase [3] 0.57% | viability [4] 97.6% | viability [5] 102% | inhibition [6] 1.35% | RAM network inhibition [7] 1.09%

CCOC(=O)C1=C(C)NC(=O)NC1c1ccc(N(CC)CC)cc1 (configuration not stated)
inactive: growth inhibition [1] -11.1% | growth inhibition [2] -3.54% | viability increase [3] -1.3% | viability [4] 97.5% | viability [5] 99.3% | inhibition [6] 1.44% | RAM network inhibition [7] 1.67%

Cc1ccc2[nH]c(=O)c(-c3noc(C(C)C)n3)cc2c1
inactive: growth inhibition [1] -11.9% | growth inhibition [2] -1.75% | viability increase [3] -2.88% | viability [4] 114% | viability [5] 96.5% | inhibition [6] 0.48% | RAM network inhibition [7] 5.62%

CCOC(=O)c1cccc(NC(=O)Cn2cc3c(n2)CCC(C)C3)c1 (configuration not stated)
inactive: growth inhibition [1] 4.72% | growth inhibition [2] 17.6% | viability increase [3] -0.48% | viability [4] 101% | viability [5] 92.3% | inhibition [6] 1.12% | RAM network inhibition [7] 0.81%

Brc1ccc(-c2nnc3sc(CNCc4ccc5c(c4)OCO5)cn23)cc1
inactive: growth inhibition [1] 5.46% | growth inhibition [2] 20.8% | viability increase [3] -0.67% | viability [4] 99.6% | viability [5] 99.8% | inhibition [6] 1.17% | RAM network inhibition [7] 1.64%

O=C(c1cccc(F)c1)N1CCN=C1SCc1cccnc1
inactive: growth inhibition [1] -2.18% | growth inhibition [2] 8.84% | viability increase [3] -0.35% | viability [4] 102% | viability [5] 96.3% | inhibition [6] 0.32% | RAM network inhibition [7] 0.89%

CC(NS(=O)(=O)c1ccc(Br)cc1)C(c1cccs1)N1CCN(C)CC1 (configuration not stated)
inactive: growth inhibition [1] -5.18% | growth inhibition [2] 3.13% | viability increase [3] -2.85% | viability [4] 78.2% | viability [5] 84.2% | inhibition [6] 0.53% | RAM network inhibition [7] 0.88%

Cc1ccsc1-c1nc(CSCC(=O)NCc2ccc3c(c2)OCO3)c(C)o1
inactive: growth inhibition [1] -9.04% | growth inhibition [2] 2.91% | viability increase [3] -0.27% | viability [4] 87.2% | viability [5] 84% | inhibition [6] 0.83% | RAM network inhibition [7] 9.63%

CCOc1cc2c(cc1OCC)C(c1ccc(O)c(OC)c1)NCC2 (configuration not stated)
inactive: growth inhibition [1] -5.95% | growth inhibition [2] -11.5% | viability increase [3] -3.12% | viability [4] 75.3% | viability [5] 81.6% | inhibition [6] 2.12% | RAM network inhibition [7] 1.63%

CCOc1cccc(C(=O)Nc2nnc(-c3ccco3)s2)c1
inactive: growth inhibition [1] -7.86% | growth inhibition [2] -7.51% | viability increase [3] -0.2% | viability [4] 103% | viability [5] 104% | inhibition [6] 3.44% | RAM network inhibition [7] 2.28%

Cc1cccc(-n2c(O)c(C=Nc3ccc4c(c3)OCO4)c3ccccc3c2=O)n1
inactive: growth inhibition [1] 1.54% | growth inhibition [2] -8.37% | viability increase [3] -0.5% | viability [4] 89.3% | viability [5] 80.2% | inhibition [6] 0.93% | RAM network inhibition [7] 2.46%

O=C(CCCOc1ccccc1)Nc1cccc(C(=O)O)c1
inactive: growth inhibition [1] -0.54% | growth inhibition [2] 3.65% | viability increase [3] 0.34% | viability [4] 96% | viability [5] 98.6% | inhibition [6] 2.61% | RAM network inhibition [7] 2.71%
